Experimental data reported in ChEMBL document CHEMBL1146380, “Synthesis, antimicrobial activity, and QSAR studies of furan-3-carboxamides” (2007).
Values after ≈ are worked out from the molar mass of the structure shown. Active and inactive are the calls of the source. The rule behind the calls is not given here.

Experiments:
[1] = test system: Aspergillus fumigatus; test: Antimicrobial activity against Aspergillus fumigatus isolate by broth microdilution method; assay type: functional
[2] = test system: Scedosporium boydii; test: Antimicrobial activity against Pseudallescheria boydii isolate by broth microdilution method; assay type: functional
[3] = test system: Klebsiella pneumoniae; test: Antimicrobial activity against Klebsiella pneumoniae ATCC 1003 by broth microdilution method; assay type: functional
Method in brief: (§1)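 Bacteria grown overnight on Mueller–Hinton agar. Colonies were suspended in saline to McFarland turbidity (about 10^8 cfu/mL), diluted 1:100 in saline, then 1:20 in Mueller–Hinton broth, giving 5 · 10^4 cfu/mL per well. DMSO-dissolved compound was tested in twofold dilutions from 320 to 1.25 at 35 °C for 24 h. MIC was the lowest concentration with no visible turbidity (M7-A4). Bactericidal concentration was read by subculturing clear wells on Mueller–Hinton agar.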

[4] = test system: Fusarium solani; test: Antimicrobial activity against Fusarium solani isolate by broth microdilution method; assay type: functional
[5] = test system: Candida albicans; test: Antimicrobial activity against Candida albicans ATCC 44373 by broth microdilution method; assay type: functional
Method in brief: (§2)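 Yeasts grown on potato dextrose agar. Inoculum was standardized by McFarland turbidity as for bacteria, into RPMI 1640 broth (M27-A2). DMSO-dissolved compound was tested in twofold dilutions from 320 to 1.25 at 35 °C for 24 h, in duplicate. MIC was the lowest concentration completely inhibiting visible growth. Fungicidal concentration was read by subculturing 20 µL from clear wells on Sabouraud dextrose agar at 35 °C.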

[6] = test system: Aspergillus niger; test: Antimicrobial activity against Aspergillus niger isolate by broth microdilution method; assay type: functional
[7] = test system: Aspergillus terreus; test: Antimicrobial activity against Aspergillus terreus isolate by broth microdilution method; assay type: functional
[8] = test system: Pseudomonas aeruginosa; test: Antimicrobial activity against Pseudomonas aeruginosa ATCC 27853 by broth microdilution method; assay type: functional; method in brief: as §1
[9] = test system: Sporothrix schenckii; test: Antimicrobial activity against Sporothrix schenckii ATCC 1146 by broth microdilution method; assay type: functional
[10] = test system: Saccharomyces cerevisiae; test: Antimicrobial activity against Saccharomyces cerevisiae ATCC 2601 by broth microdilution method; assay type: functional
Method in brief: (§3)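 Organism grown on potato dextrose agar, with turbidity-standardized inoculum in RPMI 1640 broth (M27-A2). DMSO-dissolved compound was tested in twofold dilutions from 320 to 1.25 at 35 °C, incubated up to 72 h, in duplicate. MIC was the lowest concentration with no visible growth. Cidal concentration was read by subculturing 20 µL from clear wells on Sabouraud dextrose agar, incubated for the same period.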

[11] = test system: Prototheca zopfii; test: Antimicrobial activity against Prototheca zopfii by broth microdilution method; assay type: functional; method in brief: as §3
[12] = test system: Nakaseomyces glabratus; test: Antimicrobial activity against Candida glabrata […] by broth microdilution method; assay type: functional; method in brief: as §2
[13] = test system: Cryptococcus deneoformans; test: Antimicrobial activity against Cryptococcus neoformans var.neoformans serotype D ATCC 28952 by broth microdilution method; assay type: functional; method in brief: as §3
[14] = test system: Candida dubliniensis; test: Antimicrobial activity against Candida dubliniensis CBS 7987 by broth microdilution method; assay type: functional; method in brief: as §2
[15] = test system: Rhizopus arrhizus; test: Antimicrobial activity against Rhizopus oryzae isolate by broth microdilution method; assay type: functional
[16] = test system: Escherichia coli; test: Antimicrobial activity against Escherichia coli ATCC 25922 by broth microdilution method; assay type: functional; method in brief: as §1
[17] = test system: Aspergillus flavus; test: Antimicrobial activity against Aspergillus flavus isolate by broth microdilution method; assay type: functional
[18] = (§4) Antimicrobial activity against Salmonella setubal ATCC 19196 by broth microdilution method; assay type: functional, Salmonella enterica subsp. enterica serovar Setubal; conditions: Salmonella enterica; method in brief: as §1
[19] = test system: Salmonella enterica subsp. enterica serovar Setubal; test: as §4; assay type: functional; method in brief: as §1
[20] = test system: Staphylococcus aureus; test: Antimicrobial activity against Staphylococcus aureus ATCC 25923 by broth microdilution method; assay type: functional; method in brief: as §1

MIC [1] [µg/mL] | MIC [2] [µg/mL] | MIC [3] [µg/mL] | MIC [4] [µg/mL] | MIC [7] [µg/mL] | MIC [8] [µg/mL] | MIC [9] [µg/mL] | MIC [10] [µg/mL] | MIC [11] [µg/mL] | MIC [13] [µg/mL] | MIC [15] [µg/mL] | MIC [16] [µg/mL] | MIC [18] [µg/mL] | MIC [20] [µg/mL] | Compound | MFC [1] [µg/mL] | MFC [2] [µg/mL] | Activity [3] | Activity [4] | MFC [10] [µg/mL] | Activity [19] | further results
320 (≈ 1580 µM) | 160 (≈ 791 µM) | 320 (≈ 1580 µM) | 320 (≈ 1580 µM) | 320 (≈ 1580 µM) | 320 (≈ 1580 µM) | 320 (≈ 1580 µM) | 320 (≈ 1580 µM) | 160 (≈ 791 µM) | 160 (≈ 791 µM) | 320 (≈ 1580 µM) | 320 (≈ 1580 µM) | 320 (≈ 1580 µM) | 320 (≈ 1580 µM) | O=C(NCc1cccnc1)c1ccoc1 | 320 (≈ 1580 µM) | 160 (≈ 791 µM) | inactive | inactive | 320 (≈ 1580 µM) | inactive | Activity [5]: inactive; MFC [6]: 320 µg/mL (≈ 1580 µM); MIC [6]: 320 µg/mL (≈ 1580 µM); Activity [7]: inactive; Activity [8]: inactive; MFC [9]: 320 µg/mL (≈ 1580 µM); MFC [11]: 160 µg/mL (≈ 791 µM); Activity [12]: inactive; MFC [13]: 320 µg/mL (≈ 1580 µM); Activity [14]: inactive; MIC [14]: 320 µg/mL (≈ 1580 µM); MFC [15]: 320 µg/mL (≈ 1580 µM); Activity [16]: inactive; Activity [17]: inactive; Activity [20]: inactive
20 (≈ 98.9 µM) | 10 (≈ 49.5 µM) | 320 (≈ 1580 µM) | 2.5 (≈ 12.4 µM) | 40 (≈ 198 µM) | 320 (≈ 1580 µM) | 10 (≈ 49.5 µM) | 320 (≈ 1580 µM) | 160 (≈ 791 µM) | 160 (≈ 791 µM) | 320 (≈ 1580 µM) | 320 (≈ 1580 µM) | 320 (≈ 1580 µM) | 320 (≈ 1580 µM) | O=C(NNc1ccccc1)c1ccoc1 | 20 (≈ 98.9 µM) | 320 (≈ 1580 µM) | inactive | – | 320 (≈ 1580 µM) | inactive | MFC [4]: 2.5 µg/mL (≈ 12.4 µM); MFC [5]: 320 µg/mL (≈ 1580 µM); MIC [5]: 320 µg/mL (≈ 1580 µM); MFC [6]: 40 µg/mL (≈ 198 µM); MIC [6]: 20 µg/mL (≈ 98.9 µM); MFC [7]: 40 µg/mL (≈ 198 µM); Activity [8]: inactive; MFC [9]: 320 µg/mL (≈ 1580 µM); MFC [11]: 320 µg/mL (≈ 1580 µM); Activity [12]: inactive; MIC [12]: 320 µg/mL (≈ 1580 µM); MFC [13]: 160 µg/mL (≈ 791 µM); MFC [14]: 320 µg/mL (≈ 1580 µM); MIC [14]: 320 µg/mL (≈ 1580 µM); MFC [15]: 320 µg/mL (≈ 1580 µM); Activity [16]: inactive; MFC [17]: 20 µg/mL (≈ 98.9 µM); MIC [17]: 10 µg/mL (≈ 49.5 µM); Activity [20]: inactive
320 (≈ 1140 µM) | 160 (≈ 571 µM) | 320 (≈ 1140 µM) | 320 (≈ 1140 µM) | 320 (≈ 1140 µM) | 160 (≈ 571 µM) | 160 (≈ 571 µM) | 160 (≈ 571 µM) | 320 (≈ 1140 µM) | 320 (≈ 1140 µM) | 320 (≈ 1140 µM) | 320 (≈ 1140 µM) | 320 (≈ 1140 µM) | 320 (≈ 1140 µM) | Cc1ccc(S(=O)(=O)NNC(=O)c2ccoc2)cc1 | 320 (≈ 1140 µM) | 160 (≈ 571 µM) | inactive | inactive | 320 (≈ 1140 µM) | inactive | Activity [5]: inactive; Activity [6]: inactive; Activity [7]: inactive; MBC [8]: 320 µg/mL (≈ 1140 µM); Activity [9]: inactive; Activity [11]: inactive; Activity [12]: inactive; MFC [13]: 320 µg/mL (≈ 1140 µM); Activity [14]: inactive; Activity [15]: inactive; Activity [16]: inactive; Activity [17]: inactive; MIC [17]: 320 µg/mL (≈ 1140 µM); Activity [20]: inactive
320 (≈ 1020 µM) | 40 (≈ 128 µM) | 160 (≈ 512 µM) | 320 (≈ 1020 µM) | 320 (≈ 1020 µM) | 20 (≈ 64 µM) | 20 (≈ 64 µM) | 80 (≈ 256 µM) | 320 (≈ 1020 µM) | 320 (≈ 1020 µM) | 320 (≈ 1020 µM) | 160 (≈ 512 µM) | 320 (≈ 1020 µM) | 40 (≈ 128 µM) | O=C(NCCC1CCN(Cc2ccccc2)CC1)c1ccoc1 | – | 80 (≈ 256 µM) | – | inactive | 160 (≈ 512 µM) | inactive | Activity [1]: inactive; MBC ([3]; read-out: MFC): 320 µg/mL (≈ 1020 µM); MFC [5]: 320 µg/mL (≈ 1020 µM); MIC [5]: 160 µg/mL (≈ 512 µM); Activity [6]: inactive; MIC [6]: 320 µg/mL (≈ 1020 µM); Activity [7]: inactive; Activity [8]: inactive; Activity [9]: inactive; MFC [11]: 320 µg/mL (≈ 1020 µM); MFC [12]: 320 µg/mL (≈ 1020 µM); MIC [12]: 320 µg/mL (≈ 1020 µM); Activity [13]: inactive; MFC [14]: 160 µg/mL (≈ 512 µM); MIC [14]: 160 µg/mL (≈ 512 µM); Activity [15]: inactive; MBC [16]: 320 µg/mL (≈ 1020 µM); Activity [17]: inactive; MIC [17]: 320 µg/mL (≈ 1020 µM); MBC ([20]; read-out: MFC): 160 µg/mL (≈ 512 µM)
